Data as given in ChEMBL document CHEMBL4138298, “Synthesis of Novel Tetrahydroisoquinoline CXCR4 Antagonists with Rigidified Side-Chains” (ACS Med Chem Lett, 2018).
pIC50: −log10 of the molar value. Calls of active or inactive are those of the source. The calls are words filed in the database; no cut-off is given here.

Legend:
[1] = Permeability of the compound in pH 7.4 buffer after 4 hrs by PAMPA; assay type: ADME; conditions: read-out: permeability
Outline: (§1)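 Parallel artificial membrane permeability assay (PAMPA) for passive transcellular permeability, run at pH 7.4 and at pH 5.5, with permeability reported in nm/s.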

[2] = Metabolic stability in rat liver microsomes assessed as parent compound remaining; assay type: ADME, microsome
[3] = target: T1, Muscarinic acetylcholine receptor M3 (Homo sapiens, UniProt P20309); test: Antagonist activity at mAChR M3 in human CCRF-CEM cells assessed as inhibition of acetylcholine-mediated calcium flux incubated for 25 mins followed by acetylcholine stimulation measured for 90 secs; assay type: functional, cell-based
Target sequence in this assay (P20309 whole entry): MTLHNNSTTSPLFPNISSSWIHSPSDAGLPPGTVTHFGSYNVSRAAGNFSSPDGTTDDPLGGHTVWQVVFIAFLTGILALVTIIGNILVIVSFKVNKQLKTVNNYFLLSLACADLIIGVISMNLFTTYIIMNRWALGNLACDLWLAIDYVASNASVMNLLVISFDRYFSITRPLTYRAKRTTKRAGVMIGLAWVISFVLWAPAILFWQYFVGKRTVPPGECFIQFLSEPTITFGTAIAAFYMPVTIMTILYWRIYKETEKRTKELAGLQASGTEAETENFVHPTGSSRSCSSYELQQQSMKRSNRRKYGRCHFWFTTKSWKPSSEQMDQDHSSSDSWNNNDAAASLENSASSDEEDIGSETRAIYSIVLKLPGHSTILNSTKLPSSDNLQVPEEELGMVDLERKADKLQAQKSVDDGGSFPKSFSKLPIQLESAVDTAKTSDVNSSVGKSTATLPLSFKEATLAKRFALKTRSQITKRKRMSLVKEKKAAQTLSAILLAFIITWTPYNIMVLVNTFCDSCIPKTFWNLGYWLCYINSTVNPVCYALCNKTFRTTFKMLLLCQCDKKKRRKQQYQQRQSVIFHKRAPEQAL

[4] = Metabolic stability in mouse liver microsomes assessed as parent compound remaining; assay type: ADME, microsome
[5] = Permeability of the compound in pH 5.5 buffer after 4 hrs by PAMPA; assay type: ADME; conditions: for Papp at 4 h: PAMPA, pH 5.5, read-out: permeability; for permeability: pampa, pH 5.5, 4 h, 4 h; outline: as §1
Cytochrome P450 2D6 = Cytochrome P450 2D6 (Homo sapiens, UniProt P10635); test: Inhibition of recombinant human CYP2D6 expressed in insect microsomes using AMMC as substrate preincubated for 30 mins followed by NADPH addition measured after 45 mins by fluorescence assay; assay type: ADME
Cytochrome P450 3A4 = Cytochrome P450 3A4 (Homo sapiens, UniProt P08684); test: Inhibition of CYP3A4 (unknown origin) using BFC as substrate; assay type: ADME
[6] = Metabolic stability in human liver microsomes assessed as parent compound remaining; assay type: ADME, microsome
[7] = target: T2, C-X-C chemokine receptor type 4 (Homo sapiens, UniProt P61073); test: Antagonist activity at CXCR4 in human CCRF-CEM cells assessed as inhibition of CXCL12-mediated calcium flux incubated for 25 mins followed by CXCL12 stimulation measured for 90 secs; assay type: functional, cell-based
Cytochrome P450 2C8 = target: T3, Cytochrome P450 2C8 (Homo sapiens, UniProt P10632); test: Inhibition of CYP2C8 (unknown origin); assay type: ADME
T3 sequence (P10632 whole entry): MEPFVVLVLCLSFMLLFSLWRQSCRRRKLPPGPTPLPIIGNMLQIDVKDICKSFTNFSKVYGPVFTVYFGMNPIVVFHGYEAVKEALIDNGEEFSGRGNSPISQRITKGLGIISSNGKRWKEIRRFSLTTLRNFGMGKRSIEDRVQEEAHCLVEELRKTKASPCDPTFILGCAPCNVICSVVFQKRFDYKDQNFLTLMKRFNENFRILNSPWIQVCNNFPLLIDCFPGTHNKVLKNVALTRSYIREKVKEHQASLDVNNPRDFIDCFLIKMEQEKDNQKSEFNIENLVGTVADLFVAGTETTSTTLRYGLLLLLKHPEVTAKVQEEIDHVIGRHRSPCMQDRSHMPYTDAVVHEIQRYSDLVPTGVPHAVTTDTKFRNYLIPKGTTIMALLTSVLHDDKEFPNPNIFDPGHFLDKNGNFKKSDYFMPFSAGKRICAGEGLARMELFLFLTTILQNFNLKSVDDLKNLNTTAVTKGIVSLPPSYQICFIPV

Cytochrome P450 2C19 = Cytochrome P450 2C19 (Homo sapiens, UniProt P33261); test: Inhibition of CYP2C19 (unknown origin); assay type: ADME
[8] = target: T1, Muscarinic acetylcholine receptor M3; test: Antagonist activity at mAChR M3 in human CCRF-CEM cells assessed as inhibition of acetylcholine-mediated calcium flux incubated for 25 mins followed by acetylcholine stimulation measured for 90 secs relative to control; assay type: functional, cell-based; further: test concentration or dose not given here
Target sequence in this assay (P20309 whole entry, looked up): as the sequence (P20309 whole entry) above

Cytochrome P450 2C9 = Cytochrome P450 2C9 (Homo sapiens, UniProt P11712); test: Inhibition of CYP2C9 (unknown origin); assay type: ADME
Cytochrome P450 2A6 = target: T4, Cytochrome P450 2A6 (Homo sapiens, UniProt P11509); test: Inhibition of CYP2A6 (unknown origin); assay type: ADME
T4 sequence (P11509 whole entry): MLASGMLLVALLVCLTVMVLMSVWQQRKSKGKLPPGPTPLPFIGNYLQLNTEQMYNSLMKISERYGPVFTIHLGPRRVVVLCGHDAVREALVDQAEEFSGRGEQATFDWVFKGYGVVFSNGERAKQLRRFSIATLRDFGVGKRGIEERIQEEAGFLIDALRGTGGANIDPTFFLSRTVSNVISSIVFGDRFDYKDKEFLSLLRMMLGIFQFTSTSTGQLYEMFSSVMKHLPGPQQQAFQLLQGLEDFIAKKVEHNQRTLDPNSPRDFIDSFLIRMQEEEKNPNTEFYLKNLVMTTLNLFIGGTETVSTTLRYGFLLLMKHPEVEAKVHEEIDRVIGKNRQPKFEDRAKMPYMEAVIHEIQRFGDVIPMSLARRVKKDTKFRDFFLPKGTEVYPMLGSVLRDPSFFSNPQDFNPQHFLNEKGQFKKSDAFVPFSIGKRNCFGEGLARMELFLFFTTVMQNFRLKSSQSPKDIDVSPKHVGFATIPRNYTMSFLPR

Cytochrome P450 1A2 = target: T5, Cytochrome P450 1A2 (Homo sapiens, UniProt P05177); test: Inhibition of CYP1A2 (unknown origin); assay type: ADME
T5 sequence (P05177 whole entry): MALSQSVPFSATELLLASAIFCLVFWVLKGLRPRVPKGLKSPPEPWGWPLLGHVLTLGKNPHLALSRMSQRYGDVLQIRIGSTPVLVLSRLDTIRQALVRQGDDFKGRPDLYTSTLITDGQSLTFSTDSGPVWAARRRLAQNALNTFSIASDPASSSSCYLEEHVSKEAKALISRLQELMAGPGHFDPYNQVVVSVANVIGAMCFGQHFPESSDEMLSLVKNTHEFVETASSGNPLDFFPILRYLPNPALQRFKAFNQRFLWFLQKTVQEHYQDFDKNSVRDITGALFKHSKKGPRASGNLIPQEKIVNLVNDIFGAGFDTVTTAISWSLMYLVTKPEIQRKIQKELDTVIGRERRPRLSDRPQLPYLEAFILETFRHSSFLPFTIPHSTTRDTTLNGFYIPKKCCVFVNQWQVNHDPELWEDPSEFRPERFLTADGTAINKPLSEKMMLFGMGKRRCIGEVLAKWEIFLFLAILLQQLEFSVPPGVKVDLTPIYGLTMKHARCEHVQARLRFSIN

Cytochrome P450 2B6 = target: T6, Cytochrome P450 2B6 (Homo sapiens, UniProt P20813); test: Inhibition of CYP2B6 (unknown origin); assay type: ADME
T6 sequence (P20813 whole entry): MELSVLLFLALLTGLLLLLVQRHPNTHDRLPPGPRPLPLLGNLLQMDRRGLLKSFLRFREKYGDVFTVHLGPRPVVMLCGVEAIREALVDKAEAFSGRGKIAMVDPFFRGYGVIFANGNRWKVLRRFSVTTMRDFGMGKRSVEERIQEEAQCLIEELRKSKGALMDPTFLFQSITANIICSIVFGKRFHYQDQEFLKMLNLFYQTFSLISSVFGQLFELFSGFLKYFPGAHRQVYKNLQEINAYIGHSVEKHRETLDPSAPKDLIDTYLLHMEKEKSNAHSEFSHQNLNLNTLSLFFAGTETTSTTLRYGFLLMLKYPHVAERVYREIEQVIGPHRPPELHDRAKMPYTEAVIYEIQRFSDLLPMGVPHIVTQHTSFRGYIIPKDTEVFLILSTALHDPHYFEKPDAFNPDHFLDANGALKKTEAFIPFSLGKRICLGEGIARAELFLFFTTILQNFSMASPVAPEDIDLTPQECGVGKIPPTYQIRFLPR

[9] = target: T1, Muscarinic acetylcholine receptor M3; test: Agonist activity at mAChR M3 in human CCRF-CEM cells assessed as increase in calcium flux incubated for 90 secs; assay type: functional, cell-based
Target sequence in this assay (P20309 whole entry, looked up): as the sequence (P20309 whole entry) above

[10] = target: T2, C-X-C chemokine receptor type 4; test: Agonist activity at CXCR4 in human CCRF-CEM cells assessed as increase in calcium flux incubated for 90 secs; assay type: functional, cell-based

Chain of Cytochrome P450 2D6 (P10635 whole entry): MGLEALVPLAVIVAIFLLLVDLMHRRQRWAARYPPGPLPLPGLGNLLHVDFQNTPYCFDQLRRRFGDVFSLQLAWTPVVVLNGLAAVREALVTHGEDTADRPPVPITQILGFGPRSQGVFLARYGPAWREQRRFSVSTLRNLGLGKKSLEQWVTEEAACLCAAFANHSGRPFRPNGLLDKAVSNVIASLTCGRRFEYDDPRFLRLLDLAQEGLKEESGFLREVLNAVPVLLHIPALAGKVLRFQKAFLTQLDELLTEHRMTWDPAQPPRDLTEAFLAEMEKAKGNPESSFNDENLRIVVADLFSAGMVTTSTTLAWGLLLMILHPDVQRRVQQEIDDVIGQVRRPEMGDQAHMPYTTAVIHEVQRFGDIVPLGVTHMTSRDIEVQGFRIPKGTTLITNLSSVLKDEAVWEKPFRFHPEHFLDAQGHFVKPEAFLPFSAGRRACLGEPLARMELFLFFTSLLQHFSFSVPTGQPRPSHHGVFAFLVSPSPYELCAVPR
Chain of Cytochrome P450 3A4 (P08684 whole entry): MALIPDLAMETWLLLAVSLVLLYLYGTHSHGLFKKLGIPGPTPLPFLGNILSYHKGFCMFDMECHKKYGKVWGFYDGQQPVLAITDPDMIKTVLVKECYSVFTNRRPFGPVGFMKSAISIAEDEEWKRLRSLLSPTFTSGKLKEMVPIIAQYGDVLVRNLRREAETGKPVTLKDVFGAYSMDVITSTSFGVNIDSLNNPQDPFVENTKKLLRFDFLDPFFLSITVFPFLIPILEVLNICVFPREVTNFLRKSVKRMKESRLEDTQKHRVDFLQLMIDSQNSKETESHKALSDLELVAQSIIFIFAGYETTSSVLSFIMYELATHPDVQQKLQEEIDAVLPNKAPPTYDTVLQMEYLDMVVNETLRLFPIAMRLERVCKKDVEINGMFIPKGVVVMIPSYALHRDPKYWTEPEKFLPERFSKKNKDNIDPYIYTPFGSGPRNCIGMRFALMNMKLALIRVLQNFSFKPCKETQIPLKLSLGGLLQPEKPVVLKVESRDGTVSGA
Chain of Cytochrome P450 2C19 (P33261 whole entry): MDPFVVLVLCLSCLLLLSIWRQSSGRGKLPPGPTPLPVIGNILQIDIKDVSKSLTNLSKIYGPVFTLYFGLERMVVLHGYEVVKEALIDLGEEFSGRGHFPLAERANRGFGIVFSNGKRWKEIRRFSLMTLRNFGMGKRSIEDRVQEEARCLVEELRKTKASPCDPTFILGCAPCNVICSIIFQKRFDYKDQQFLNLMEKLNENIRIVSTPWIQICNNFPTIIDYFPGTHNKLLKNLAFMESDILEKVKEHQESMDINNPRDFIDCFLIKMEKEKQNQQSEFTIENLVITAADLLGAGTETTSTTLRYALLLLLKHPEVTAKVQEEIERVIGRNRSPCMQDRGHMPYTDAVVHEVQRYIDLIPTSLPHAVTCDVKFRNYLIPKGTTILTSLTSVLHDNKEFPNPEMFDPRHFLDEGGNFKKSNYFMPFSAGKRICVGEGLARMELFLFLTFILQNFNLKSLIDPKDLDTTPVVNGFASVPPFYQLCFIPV
T2 sequence (P61073 whole entry): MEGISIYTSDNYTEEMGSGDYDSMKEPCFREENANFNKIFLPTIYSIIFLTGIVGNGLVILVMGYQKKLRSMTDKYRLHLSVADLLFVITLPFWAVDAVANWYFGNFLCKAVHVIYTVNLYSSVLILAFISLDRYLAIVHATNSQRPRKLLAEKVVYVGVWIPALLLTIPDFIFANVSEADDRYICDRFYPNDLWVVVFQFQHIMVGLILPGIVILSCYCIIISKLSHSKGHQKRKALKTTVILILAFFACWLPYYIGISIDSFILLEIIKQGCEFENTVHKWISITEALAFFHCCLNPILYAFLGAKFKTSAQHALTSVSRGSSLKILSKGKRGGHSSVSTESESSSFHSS
Chain of Cytochrome P450 2C9 (P11712 whole entry): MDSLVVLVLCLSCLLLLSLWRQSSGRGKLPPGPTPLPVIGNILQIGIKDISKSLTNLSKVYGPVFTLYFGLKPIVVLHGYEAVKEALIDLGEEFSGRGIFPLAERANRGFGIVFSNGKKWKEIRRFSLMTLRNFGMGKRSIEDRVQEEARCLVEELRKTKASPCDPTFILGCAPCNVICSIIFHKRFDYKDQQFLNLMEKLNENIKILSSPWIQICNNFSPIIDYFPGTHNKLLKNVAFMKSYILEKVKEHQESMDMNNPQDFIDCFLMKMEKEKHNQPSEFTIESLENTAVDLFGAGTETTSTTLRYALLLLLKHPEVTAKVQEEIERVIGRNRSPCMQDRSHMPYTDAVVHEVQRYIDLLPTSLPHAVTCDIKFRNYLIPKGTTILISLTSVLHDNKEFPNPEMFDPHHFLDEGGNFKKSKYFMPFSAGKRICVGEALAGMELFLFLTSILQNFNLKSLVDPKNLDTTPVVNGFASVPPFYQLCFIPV

Structure (SMILES) | Papp at 4 h [1] [×10⁻⁶ cm/s] | Stability [2] [%] | pIC50 [3] | Stability [4] [%] | Papp at 4 h [5] [×10⁻⁶ cm/s] | pIC50 (Cytochrome P450 2D6) | pIC50 (Cytochrome P450 3A4) | Stability [6] [%] | pIC50 [7] | also measured
C/C(CN(C[C@H]1Cc2ccccc2CN1)[C@H]1CCCc2cccnc21)=C(\F)CN | 55 | 6 | 5.02 | 1 | 28 | 6.72 | 4.89 | 51 | – | –
NCC1=C(CN(C[C@H]2Cc3ccccc3CN2)[C@H]2CCCc3cccnc32)CCCC1 | – | 1 | 4.64 | 2 | 17 | 6.74 | – | 65 | 6.64 | –
NCC1CC1CN(C[C@H]1Cc2ccccc2CN1)[C@H]1CCCc2cccnc21 (single isomer, unassigned; diastereomer 1) [listing 1 of 2 here] | – | – | – | – | – | – | – | – | – | inhibition [8]: 51%
N[C@H]1CC[C@H](N(C[C@H]2Cc3ccccc3CN2)[C@H]2CCCc3cccnc32)CC1 | 3.7 | 71 | < 4.48 | 77 | 0.6 | 5.60 | < 4.70 | 95 | 7.47 | –
N[C@H]1CC[C@@H](N(C[C@H]2Cc3ccccc3CN2)[C@H]2CCCc3cccnc32)CC1 | – | 24 | < 4.48 | 56 | 1 | 7.09 | < 4.70 | 86 | 5.74 | –
NC[C@H]1CC[C@H](CN(C[C@H]2Cc3ccccc3CN2)[C@H]2CCCc3cccnc32)CC1 | – | 86 | 5.00 | 92 | – | 4.92 | – | 63 | – | pIC50 (Cytochrome P450 2C19): 5.04; pIC50 (Cytochrome P450 2C8): 5.39
NCC1CC1CN(C[C@H]1Cc2ccccc2CN1)[C@H]1CCCc2cccnc21 (single isomer, unassigned; diastereomer 1) [listing 2 of 2 here] | 13 | 1 | < 4.48 | 1 | – | 6.27 | – | 100 | 8.19 | permeability [5]: 0.8 ×10⁻⁶ cm/s
NCC1CC1CN(C[C@H]1Cc2ccccc2CN1)[C@H]1CCCc2cccnc21 (single isomer, unassigned; diastereomer 2) | – | – | 4.89 | 4 | – | 6.57 | – | – | 7.89 | permeability [5]: 8.8 ×10⁻⁶ cm/s
N[C@H]1CC[C@H](CN(C[C@H]2Cc3ccccc3CN2)[C@H]2CCCc3cccnc32)CC1 | 1.2 | 51 | < 4.48 | 44 | – | 6.12 | 5.00 | 39 | 6.55 | –

Now from value to compound, other results behind:

Papp at 4 h [1] [×10⁻⁶ cm/s] | Stability [2] [%] | pIC50 [3] | Stability [4] [%] | Papp at 4 h [5] [×10⁻⁶ cm/s] | pIC50 (Cytochrome P450 2D6) | pIC50 (Cytochrome P450 3A4) | Stability [6] [%] | pIC50 [7] | Structure (SMILES) | also measured
70 | 61 | < 4.77 | 15 | – | 6.96 | 5.74 | 35 | 5.74 | C/C(CN(C[C@H]1Cc2ccccc2CN1)[C@H]1CCCc2cccnc21)=C(/F)CN | pIC50 (Cytochrome P450 2C8): 4.74
22 | 72 | 5.06 | 61 | – | 6.85 | 5.62 | 97 | 7.36 | C/C(CN)=C(/F)CN(C[C@H]1Cc2ccccc2CN1)[C@H]1CCCc2cccnc21 | pIC50 (Cytochrome P450 2C19): 4.72
11 | 2 | < 4.80 | 2 | 1.3 | 6.33 | – | 73 | 6.68 | NC(=O)NC/C=C\CN(C[C@H]1Cc2ccccc2CN1)[C@H]1CCCc2cccnc21 | –
57 | 4 | 6.21 | 4 | – | – | – | 100 | 8.00 | NC/C=C\CN(C[C@H]1Cc2ccccc2CN1)[C@H]1CCCc2cccnc21 | –
25 | 2 | 5.96 | 2 | 8.3 | 7.06 | < 4.70 | 96 | – | C/C(=C/CN)CN(C[C@H]1Cc2ccccc2CN1)[C@H]1CCCc2cccnc21 | –
83 | 34 | < 4.80 | 11 | 26 | – | – | 100 | – | NC/C=C/CN(C[C@H]1Cc2ccccc2CN1)[C@H]1CCCc2cccnc21 | inhibition (INH) (Cytochrome P450 2C9): Not Active; inhibition (INH) (Cytochrome P450 2A6): Not Active; inhibition (INH) (Cytochrome P450 2C19; human): Not Active; inhibition (INH) (Cytochrome P450 1A2): Not Active; inhibition (INH) (Cytochrome P450 2C8; human): Not Active; inhibition (INH) (Cytochrome P450 2B6): Not Active
49 | 2 | 6.11 | 2 | 5 | 7.23 | 4.82 | 100 | 7.55 | C/C(CN)=C(\F)CN(C[C@H]1Cc2ccccc2CN1)[C@H]1CCCc2cccnc21 | –
1.1 | 1 | 7.49 | 2 | 0.4 | > 7.57 | < 4.70 | 100 | 8.07 | C/C(=C/CN(C[C@H]1Cc2ccccc2CN1)[C@H]1CCCc2cccnc21)CN | –
1.3 | 1 | 4.96 | 3 | – | 6.27 | – | 44 | – | FC1(F)CCC(NC/C=C\CN(C[C@H]2Cc3ccccc3CN2)[C@H]2CCCc3cccnc32)CC1 | Activity [9]: Active; Activity [10]: Active
